Consider three compounds from ChEMBL document CHEMBL5653631, “A Potent and Selective ULK1 Inhibitor Suppresses Autophagy and Sensitizes Cancer Cells to Nutrient Stress” (iScience, 2018).

Each structure is given as a SMILES string.

The target in assay [1] is Serine/threonine-protein kinase WNK1 (Homo sapiens) (UniProt Q9H4A3). The experiment in a line: Inhibition of human recombinant Wnk1 at 40 nM related to control ULK1.
For assay [2], the target named is Ribosomal protein S6 kinase alpha-1 (Homo sapiens) (UniProt Q15418). The experiment in a line: Inhibition of human recombinant RSK1 at 40 nM related to control ULK1.
Assay [3] deals with T1, Mitogen-activated protein kinase kinase kinase 2 (Homo sapiens) (UniProt Q9Y2U5).
T1 sequence (whole entry): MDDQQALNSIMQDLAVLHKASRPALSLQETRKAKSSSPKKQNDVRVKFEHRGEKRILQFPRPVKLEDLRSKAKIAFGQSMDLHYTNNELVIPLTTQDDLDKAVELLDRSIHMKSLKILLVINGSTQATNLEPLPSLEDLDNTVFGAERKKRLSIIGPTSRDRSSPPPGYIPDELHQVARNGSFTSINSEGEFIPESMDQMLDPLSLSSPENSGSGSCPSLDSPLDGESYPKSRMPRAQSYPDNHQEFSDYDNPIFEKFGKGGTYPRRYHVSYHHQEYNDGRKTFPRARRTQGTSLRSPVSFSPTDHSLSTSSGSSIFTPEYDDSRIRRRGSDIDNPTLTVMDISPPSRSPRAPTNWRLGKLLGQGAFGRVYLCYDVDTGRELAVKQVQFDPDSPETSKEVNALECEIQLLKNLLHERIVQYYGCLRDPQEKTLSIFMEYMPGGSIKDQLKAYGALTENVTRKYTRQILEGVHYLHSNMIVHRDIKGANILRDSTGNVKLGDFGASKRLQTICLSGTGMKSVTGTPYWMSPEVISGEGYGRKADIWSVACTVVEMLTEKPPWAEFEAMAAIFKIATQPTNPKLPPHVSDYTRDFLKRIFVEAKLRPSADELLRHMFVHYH
The experiment in a line: Inhibition of human recombinant MAP3K2 at 500 nM related to control ULK1.

Assay [4] concerns the target T2, Phosphorylase b kinase gamma catalytic chain, liver/testis isoform (Homo sapiens) (UniProt P15735).
T2 sequence (whole entry): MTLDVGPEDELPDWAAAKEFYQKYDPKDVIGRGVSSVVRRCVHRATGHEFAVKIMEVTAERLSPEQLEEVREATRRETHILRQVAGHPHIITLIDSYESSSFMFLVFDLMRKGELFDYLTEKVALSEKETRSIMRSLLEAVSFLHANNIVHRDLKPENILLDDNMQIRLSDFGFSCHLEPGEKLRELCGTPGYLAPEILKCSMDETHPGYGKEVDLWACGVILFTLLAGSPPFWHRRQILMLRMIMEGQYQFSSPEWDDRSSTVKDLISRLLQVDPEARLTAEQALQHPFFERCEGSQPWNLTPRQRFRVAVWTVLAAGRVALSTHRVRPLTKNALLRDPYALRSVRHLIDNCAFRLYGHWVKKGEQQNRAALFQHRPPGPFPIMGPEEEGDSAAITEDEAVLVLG
The experiment in a line: Inhibition of human recombinant PHKg2 at 500 nM related to control ULK1.

Assay [5] addresses Aurora kinase B (Homo sapiens) (UniProt Q96GD4). The experiment in a line: Inhibition of human recombinant AurB at 500 nM in presence of ATP by radiometric assay relative to control. Put shortly: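 Part of a radiometric in vitro activity panel of 327 recombinant human kinases. Each kinase was tested in duplicate at one inhibitor concentration. Activity remaining was expressed as a percentage of the vehicle control, and percent inhibition was taken as 100 minus that value.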

The target of assay [6] is T3, Serine/threonine-protein kinase STK11 (Homo sapiens) (UniProt Q15831).
T3 sequence (whole entry): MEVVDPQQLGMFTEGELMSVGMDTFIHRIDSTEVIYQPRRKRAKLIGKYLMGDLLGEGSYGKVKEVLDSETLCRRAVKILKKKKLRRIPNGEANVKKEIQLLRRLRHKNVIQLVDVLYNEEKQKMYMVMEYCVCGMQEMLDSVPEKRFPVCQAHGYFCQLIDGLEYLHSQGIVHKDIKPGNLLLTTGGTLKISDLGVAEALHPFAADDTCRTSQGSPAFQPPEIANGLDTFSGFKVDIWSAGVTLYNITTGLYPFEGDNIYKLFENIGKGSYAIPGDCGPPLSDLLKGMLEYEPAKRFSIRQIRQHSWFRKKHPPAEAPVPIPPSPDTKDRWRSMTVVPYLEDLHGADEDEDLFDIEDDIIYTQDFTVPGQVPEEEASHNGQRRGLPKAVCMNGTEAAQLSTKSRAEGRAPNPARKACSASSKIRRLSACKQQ
The experiment in a line: Inhibition of human recombinant LKB1 at 500 nM related to control ULK1.

For assay [7], the target named is T4, Inhibitor of nuclear factor kappa-B kinase subunit epsilon (Homo sapiens) (UniProt Q14164).
T4 sequence (whole entry): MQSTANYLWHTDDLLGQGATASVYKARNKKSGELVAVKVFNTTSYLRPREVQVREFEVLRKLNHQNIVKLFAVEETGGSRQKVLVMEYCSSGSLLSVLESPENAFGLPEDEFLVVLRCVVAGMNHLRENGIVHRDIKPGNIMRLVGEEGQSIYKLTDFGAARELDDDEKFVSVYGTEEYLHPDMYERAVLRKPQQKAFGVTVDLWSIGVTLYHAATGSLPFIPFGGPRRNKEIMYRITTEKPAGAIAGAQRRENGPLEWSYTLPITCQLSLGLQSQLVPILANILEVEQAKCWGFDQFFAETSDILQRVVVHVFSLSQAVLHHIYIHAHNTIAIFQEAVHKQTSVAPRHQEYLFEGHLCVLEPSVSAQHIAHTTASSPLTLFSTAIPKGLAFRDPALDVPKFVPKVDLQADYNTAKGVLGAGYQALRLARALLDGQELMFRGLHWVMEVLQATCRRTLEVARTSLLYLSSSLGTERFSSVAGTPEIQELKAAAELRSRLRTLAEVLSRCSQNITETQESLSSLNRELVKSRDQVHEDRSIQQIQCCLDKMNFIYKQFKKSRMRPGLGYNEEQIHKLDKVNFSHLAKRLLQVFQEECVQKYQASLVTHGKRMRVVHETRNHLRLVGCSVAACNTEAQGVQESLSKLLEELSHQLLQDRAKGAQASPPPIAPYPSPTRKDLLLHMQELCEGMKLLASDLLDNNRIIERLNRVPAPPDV
The experiment in a line: Inhibition of human recombinant IKKe at 500 nM related to control ULK1.

Assay [8] addresses T5, MAP kinase-interacting serine/threonine-protein kinase 2 (Homo sapiens, UniProt Q9HBH9). The experiment in a line: Inhibition of human recombinant MNK2 at 500 nM related to control ULK1.
Assay [9] concerns the target Tyrosine-protein kinase HCK (Homo sapiens) (UniProt P08631). The experiment in a line: Inhibition of human recombinant HCK at 15 nM related to control ULK1.
The target of assay [10] is Calcium/calmodulin-dependent protein kinase type 1D (Homo sapiens) (UniProt Q8IU85). The experiment in a line: Inhibition of human recombinant CaMK1d at 15 nM in presence of ATP by radiometric assay relative to control.
The target in assay [11] is T5, MAP kinase-interacting serine/threonine-protein kinase 2. The experiment in a line: Inhibition of human recombinant MNK2 at 15 nM in presence of ATP by radiometric assay relative to control.
For assay [12], the target named is STE20-like serine/threonine-protein kinase (Homo sapiens) (UniProt Q9H2G2). The experiment in a line: Inhibition of human recombinant SLK at 15 nM related to control ULK1.
Sequence of STE20-like serine/threonine-protein kinase (Homo sapiens) (Q9H2G2 whole entry, looked up): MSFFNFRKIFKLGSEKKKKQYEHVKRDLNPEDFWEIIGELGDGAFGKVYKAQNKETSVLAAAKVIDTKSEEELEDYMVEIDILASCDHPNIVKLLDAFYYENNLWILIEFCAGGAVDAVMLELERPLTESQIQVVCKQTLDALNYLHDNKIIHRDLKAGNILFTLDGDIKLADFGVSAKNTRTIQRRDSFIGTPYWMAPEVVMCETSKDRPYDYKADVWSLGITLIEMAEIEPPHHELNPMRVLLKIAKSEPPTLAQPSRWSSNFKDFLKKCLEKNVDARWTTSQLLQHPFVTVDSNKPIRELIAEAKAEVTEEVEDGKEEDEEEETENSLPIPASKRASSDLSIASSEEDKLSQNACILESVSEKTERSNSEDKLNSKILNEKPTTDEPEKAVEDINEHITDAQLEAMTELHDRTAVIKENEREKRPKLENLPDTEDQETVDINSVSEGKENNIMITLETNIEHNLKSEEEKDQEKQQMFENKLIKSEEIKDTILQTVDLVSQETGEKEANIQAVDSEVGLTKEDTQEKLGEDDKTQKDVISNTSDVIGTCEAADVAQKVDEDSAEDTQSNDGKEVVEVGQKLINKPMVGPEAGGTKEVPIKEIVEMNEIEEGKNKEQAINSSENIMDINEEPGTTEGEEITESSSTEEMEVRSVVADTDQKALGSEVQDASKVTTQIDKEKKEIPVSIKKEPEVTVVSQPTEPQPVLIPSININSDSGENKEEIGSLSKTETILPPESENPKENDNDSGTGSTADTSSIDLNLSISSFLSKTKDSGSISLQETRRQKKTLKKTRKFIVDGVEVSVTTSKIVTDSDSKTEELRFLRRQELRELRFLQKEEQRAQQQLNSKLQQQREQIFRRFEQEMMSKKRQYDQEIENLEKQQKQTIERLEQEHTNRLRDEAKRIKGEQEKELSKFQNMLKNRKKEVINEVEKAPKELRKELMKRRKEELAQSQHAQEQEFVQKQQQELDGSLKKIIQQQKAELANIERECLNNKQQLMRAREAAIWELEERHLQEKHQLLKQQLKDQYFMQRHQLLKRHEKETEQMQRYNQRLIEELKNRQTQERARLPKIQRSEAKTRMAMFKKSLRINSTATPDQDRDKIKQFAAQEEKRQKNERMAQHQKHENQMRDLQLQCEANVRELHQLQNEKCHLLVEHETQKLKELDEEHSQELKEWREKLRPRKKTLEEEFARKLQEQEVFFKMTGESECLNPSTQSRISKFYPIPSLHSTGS

T5 sequence (Q9HBH9 whole entry, looked up): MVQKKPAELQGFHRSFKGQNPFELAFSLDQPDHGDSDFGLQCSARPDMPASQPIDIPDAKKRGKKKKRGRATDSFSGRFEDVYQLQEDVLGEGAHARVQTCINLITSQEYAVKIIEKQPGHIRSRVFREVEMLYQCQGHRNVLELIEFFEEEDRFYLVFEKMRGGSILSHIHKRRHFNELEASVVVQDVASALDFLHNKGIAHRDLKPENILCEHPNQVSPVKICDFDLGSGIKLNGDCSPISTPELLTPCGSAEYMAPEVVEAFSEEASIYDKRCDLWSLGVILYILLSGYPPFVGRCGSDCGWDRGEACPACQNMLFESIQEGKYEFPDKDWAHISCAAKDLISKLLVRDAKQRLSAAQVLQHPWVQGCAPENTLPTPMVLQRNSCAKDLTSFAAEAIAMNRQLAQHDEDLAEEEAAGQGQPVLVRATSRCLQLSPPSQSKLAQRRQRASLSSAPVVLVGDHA
Sequence of Ribosomal protein S6 kinase alpha-1 (Homo sapiens) (Q15418 whole entry): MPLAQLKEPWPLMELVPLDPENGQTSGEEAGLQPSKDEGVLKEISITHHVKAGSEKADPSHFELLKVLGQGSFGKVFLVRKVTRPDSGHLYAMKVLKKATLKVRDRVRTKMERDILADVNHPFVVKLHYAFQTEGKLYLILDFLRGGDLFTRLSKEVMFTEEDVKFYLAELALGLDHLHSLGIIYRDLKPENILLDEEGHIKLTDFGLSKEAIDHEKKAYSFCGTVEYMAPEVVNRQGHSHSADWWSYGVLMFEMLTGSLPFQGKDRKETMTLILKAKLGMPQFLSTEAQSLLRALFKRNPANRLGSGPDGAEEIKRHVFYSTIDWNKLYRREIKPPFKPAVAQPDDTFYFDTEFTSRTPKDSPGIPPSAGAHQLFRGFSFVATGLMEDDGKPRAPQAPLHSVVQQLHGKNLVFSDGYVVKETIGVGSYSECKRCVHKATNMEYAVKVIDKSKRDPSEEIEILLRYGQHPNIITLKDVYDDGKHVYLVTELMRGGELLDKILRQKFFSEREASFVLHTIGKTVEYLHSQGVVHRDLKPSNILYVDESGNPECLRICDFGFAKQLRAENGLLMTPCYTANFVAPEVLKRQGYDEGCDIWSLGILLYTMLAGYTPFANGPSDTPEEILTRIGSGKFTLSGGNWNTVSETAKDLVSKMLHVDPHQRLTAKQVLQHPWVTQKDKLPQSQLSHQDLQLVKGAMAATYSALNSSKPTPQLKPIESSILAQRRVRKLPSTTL
Sequence of Serine/threonine-protein kinase WNK1 (Homo sapiens) (Q9H4A3 whole entry, looked up): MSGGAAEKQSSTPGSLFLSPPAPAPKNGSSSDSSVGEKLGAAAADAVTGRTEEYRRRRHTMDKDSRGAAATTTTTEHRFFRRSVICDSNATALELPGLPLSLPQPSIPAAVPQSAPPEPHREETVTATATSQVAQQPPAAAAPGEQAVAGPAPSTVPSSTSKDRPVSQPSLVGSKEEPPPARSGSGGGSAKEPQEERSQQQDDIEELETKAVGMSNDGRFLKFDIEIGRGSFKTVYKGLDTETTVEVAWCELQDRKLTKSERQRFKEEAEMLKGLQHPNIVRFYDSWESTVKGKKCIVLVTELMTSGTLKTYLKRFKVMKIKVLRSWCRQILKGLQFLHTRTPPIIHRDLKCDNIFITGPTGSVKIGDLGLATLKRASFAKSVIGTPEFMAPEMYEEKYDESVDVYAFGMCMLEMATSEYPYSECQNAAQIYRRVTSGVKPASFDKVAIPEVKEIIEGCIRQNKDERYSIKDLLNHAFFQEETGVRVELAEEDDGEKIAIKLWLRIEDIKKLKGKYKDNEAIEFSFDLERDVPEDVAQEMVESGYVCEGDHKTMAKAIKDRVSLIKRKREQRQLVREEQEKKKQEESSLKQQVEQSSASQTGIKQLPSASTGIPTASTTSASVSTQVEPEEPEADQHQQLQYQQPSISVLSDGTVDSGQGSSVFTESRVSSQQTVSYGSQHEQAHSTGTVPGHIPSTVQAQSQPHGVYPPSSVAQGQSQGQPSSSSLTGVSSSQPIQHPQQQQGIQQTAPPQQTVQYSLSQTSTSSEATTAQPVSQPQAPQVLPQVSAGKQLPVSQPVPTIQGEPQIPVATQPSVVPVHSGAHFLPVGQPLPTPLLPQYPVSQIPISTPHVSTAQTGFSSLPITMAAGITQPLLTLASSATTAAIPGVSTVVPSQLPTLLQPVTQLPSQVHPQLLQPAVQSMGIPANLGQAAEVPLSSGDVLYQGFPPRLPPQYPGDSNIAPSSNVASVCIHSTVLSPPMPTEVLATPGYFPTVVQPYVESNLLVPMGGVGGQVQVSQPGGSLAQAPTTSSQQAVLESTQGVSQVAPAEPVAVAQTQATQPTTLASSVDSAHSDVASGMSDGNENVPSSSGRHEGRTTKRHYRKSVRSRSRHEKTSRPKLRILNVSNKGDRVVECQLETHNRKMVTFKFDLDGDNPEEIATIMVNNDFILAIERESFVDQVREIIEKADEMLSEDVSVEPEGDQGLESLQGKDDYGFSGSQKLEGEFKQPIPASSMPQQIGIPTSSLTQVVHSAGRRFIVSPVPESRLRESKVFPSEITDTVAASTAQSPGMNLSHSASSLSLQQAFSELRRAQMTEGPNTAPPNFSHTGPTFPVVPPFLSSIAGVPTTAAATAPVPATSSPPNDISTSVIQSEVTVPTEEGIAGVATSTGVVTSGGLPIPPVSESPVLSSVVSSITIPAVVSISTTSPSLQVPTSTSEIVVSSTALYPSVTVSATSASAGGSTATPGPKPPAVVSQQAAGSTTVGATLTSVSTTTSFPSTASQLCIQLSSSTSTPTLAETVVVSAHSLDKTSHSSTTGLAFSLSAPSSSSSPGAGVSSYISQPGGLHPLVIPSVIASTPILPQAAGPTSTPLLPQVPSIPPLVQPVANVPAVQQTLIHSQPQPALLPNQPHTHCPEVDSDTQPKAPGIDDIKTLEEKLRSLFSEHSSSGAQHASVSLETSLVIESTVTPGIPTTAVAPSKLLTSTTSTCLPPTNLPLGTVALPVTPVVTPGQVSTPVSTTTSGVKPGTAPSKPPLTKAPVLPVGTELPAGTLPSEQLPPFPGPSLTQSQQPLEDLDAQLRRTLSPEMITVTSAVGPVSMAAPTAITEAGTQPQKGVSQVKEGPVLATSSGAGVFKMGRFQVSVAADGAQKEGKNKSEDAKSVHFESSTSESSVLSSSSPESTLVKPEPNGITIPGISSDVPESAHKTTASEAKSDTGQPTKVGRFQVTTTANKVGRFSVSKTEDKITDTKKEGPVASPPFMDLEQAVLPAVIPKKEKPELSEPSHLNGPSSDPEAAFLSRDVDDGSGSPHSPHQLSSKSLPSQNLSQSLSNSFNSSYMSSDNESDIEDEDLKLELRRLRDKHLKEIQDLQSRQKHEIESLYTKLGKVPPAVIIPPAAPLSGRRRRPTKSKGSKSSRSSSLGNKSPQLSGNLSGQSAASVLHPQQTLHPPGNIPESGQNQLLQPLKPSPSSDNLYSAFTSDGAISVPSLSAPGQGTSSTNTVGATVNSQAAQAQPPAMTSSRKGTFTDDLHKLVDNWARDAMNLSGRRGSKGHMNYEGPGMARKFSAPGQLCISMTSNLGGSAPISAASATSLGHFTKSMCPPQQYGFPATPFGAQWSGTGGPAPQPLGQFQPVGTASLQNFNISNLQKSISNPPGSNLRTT

On to `O=C(N[C@@H](C1CC1)C(F)(F)F)c1cc(-c2cnn3cc(-c4ccc(F)cc4)cnc23)cs1`, for which the fold change (FC) is 0.16 in [1] and 0.11 in [2].
Turning to `CNC(=O)c1ccccc1Oc1nc(Nc2cc(OC)c(OC)c(OC)c2)ncc1Br`, the fold change (FC) stood at 0.04 in assay [3]; 0 in assay [4]; 0.16 in assay [6]; 0 in assay [7]; 0.03 in [8]. Moreover, the inhibition in [5] amounted to 92%.
Take `CC(C)[C@H](NC(=O)c1cc(-c2cnn3cc(-c4ccc(OCCN5CCCCC5)cc4)cnc23)cs1)C(F)(F)F`: the values for the fold change (FC) in assay [9] and in assay [12] were 0.3 and 0.25, respectively. Also, the inhibition came out at 0% in [10] and 26% in [11].
